Measured values reported in ChEMBL document CHEMBL1138119, “Extremely potent orally active benzo[g]quinoline analogue of the dopaminergic prodrug: 1-propyl-trans-2,3,4,4a,5,7,8,9,10,10a-decahydro-1H-benzo-[g]quinolin-6-one [corrected]” (2006).
Active and inactive are the calls of the source. The rule behind the calls is not given here.

How the values were obtained:
[1] = molecular target: D(1A) dopamine receptor (Rattus norvegicus) (UniProt P18901); assay: Displacement of [3H]SCH-23390 from dopamine D1 receptor in rat corpus striatum membrane at 100nM; assay type: cell membranes
[2] = molecular target: D(2) dopamine receptor (Rattus norvegicus) (UniProt P61169); assay: Displacement of [3H]spiperone from dopamine D2 receptor in rat corpus striatum membrane at 100nM; assay type: cell membranes
In short: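 Inhibition of [3H]spiperone binding (0.50 nM; Kd 0.20 nM) to dopamine receptors in rat corpus striatum membranes, in vitro. Displacement was measured at a single fixed test concentration.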

[3] = molecular target: D(3) dopamine receptor (Homo sapiens) (UniProt P35462); assay: Displacement of [3H]spiperone from human dopamine D3 receptor expressed in CHO cells at 50nM; assay type: cell-based
In short: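 CHO membranes with cloned human D3 (26 µg protein) in 25 mM Tris-HCl pH 7.4, 6.0 mM MgCl2, 1.0 mM EDTA. […] Incubated 60 min at 25 °C, filtered on PEI-treated GF/C, and counted by scintillation. Measured at a single test concentration.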

[4] = molecular target: T1, D(4) dopamine receptor (Homo sapiens) (UniProt P21917); assay: Displacement of [3H]nemonapride from human dopamine D4 receptor at 50nM
T1 sequence (whole entry): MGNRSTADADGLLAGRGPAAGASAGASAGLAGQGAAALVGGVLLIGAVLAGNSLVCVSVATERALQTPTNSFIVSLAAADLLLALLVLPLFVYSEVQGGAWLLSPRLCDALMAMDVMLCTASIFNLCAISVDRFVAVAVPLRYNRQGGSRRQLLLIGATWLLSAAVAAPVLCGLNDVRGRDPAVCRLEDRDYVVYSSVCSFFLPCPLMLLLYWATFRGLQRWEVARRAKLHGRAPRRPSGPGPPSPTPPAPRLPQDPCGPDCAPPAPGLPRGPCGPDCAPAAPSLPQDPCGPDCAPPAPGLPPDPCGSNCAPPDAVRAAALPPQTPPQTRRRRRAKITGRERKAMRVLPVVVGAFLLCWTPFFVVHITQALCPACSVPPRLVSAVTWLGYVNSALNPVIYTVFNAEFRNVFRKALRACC
In short: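 Inhibition of [3H]nemonapride binding (0.50 nM; Kd 0.20 nM) to cloned human D4 receptors, in vitro. Displacement was measured at a single fixed test concentration.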

Rattus norvegicus [5] = assay: Effect on striatal dopamine release in rat at 1umol/kg, sc; assay type: functional, organism-based
In short: (§1)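 Striatal microdialysis in freely moving rats, done by a previously described procedure. Doses were given sc or po. Dopamine levels are expressed relative to basal dopamine levels, as mean (SEM) from four rats.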

Rattus norvegicus [6] = assay: Decrease in striatal dopamine levels in rat at 1 nmol/kg, sc; assay type: functional; parameters: scale not given: the % may be the effect or the level left; in short: as §1
Rattus norvegicus [7] = assay: Decrease in striatal dopamine levels in rat at 3 nmol/kg, sc; assay type: functional; parameters: scale not given: the % may be the effect or the level left; in short: as §1
Rattus norvegicus [8] = assay: Decrease in striatal dopamine levels in rat at 10 nmol/kg, sc; assay type: functional; parameters: scale not given: the % may be the effect or the level left; in short: as §1
Rattus norvegicus [9] = assay: Decrease in striatal dopamine levels in rat at 3 nmol/kg, po; assay type: functional; parameters: scale not given: the % may be the effect or the level left; in short: as §1
Rattus norvegicus [10] = assay: Decrease in striatal dopamine levels in rat at 10 nmol/kg, po; assay type: functional; parameters: scale not given: the % may be the effect or the level left; in short: as §1

D(3) dopamine receptor (Homo sapiens), sequence (P35462 whole entry): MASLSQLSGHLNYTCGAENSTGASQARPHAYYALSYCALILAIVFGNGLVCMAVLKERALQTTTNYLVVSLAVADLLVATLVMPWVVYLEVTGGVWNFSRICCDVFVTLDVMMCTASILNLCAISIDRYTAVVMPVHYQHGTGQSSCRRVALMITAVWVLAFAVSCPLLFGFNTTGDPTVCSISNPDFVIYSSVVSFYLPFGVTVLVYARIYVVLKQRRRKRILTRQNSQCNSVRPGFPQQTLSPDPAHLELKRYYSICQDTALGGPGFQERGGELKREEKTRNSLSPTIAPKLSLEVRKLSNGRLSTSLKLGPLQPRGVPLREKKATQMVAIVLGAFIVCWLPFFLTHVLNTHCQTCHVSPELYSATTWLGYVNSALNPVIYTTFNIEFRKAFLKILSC
D(1A) dopamine receptor (Rattus norvegicus), sequence (P18901 whole entry): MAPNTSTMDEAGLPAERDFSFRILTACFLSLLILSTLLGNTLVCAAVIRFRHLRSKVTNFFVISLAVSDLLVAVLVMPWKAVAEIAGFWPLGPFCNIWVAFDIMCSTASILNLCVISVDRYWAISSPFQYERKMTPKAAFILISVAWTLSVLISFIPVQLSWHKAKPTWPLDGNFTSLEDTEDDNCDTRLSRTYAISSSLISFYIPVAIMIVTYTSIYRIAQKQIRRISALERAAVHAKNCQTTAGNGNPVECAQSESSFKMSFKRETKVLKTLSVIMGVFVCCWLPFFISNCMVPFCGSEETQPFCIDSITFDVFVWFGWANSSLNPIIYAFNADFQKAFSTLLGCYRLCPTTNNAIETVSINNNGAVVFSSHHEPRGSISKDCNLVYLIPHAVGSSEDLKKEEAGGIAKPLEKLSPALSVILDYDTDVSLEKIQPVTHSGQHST
D(2) dopamine receptor (Rattus norvegicus), sequence (P61169 whole entry): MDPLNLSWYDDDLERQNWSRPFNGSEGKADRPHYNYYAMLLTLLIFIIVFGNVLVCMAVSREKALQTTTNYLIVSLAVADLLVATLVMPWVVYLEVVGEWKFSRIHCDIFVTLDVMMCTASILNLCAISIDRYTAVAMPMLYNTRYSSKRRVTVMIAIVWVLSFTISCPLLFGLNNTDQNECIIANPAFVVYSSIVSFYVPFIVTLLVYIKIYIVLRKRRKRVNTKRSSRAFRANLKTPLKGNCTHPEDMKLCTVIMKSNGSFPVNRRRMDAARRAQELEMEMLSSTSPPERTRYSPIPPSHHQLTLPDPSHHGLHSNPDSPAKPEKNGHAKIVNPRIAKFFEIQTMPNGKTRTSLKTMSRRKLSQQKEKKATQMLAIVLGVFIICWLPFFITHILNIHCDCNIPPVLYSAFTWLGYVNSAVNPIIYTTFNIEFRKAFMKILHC

Compound | Activity [1] | Activity [2] | Activity [3] | Activity [4] | Activity (Rattus norvegicus [5]) | Activity (Rattus norvegicus [6]) | Activity (Rattus norvegicus [7]) | Activity (Rattus norvegicus [8]) | Activity (Rattus norvegicus [9]) | Activity (Rattus norvegicus [10])
CCCN1CCCC2CC3=C(CCCC3=O)CC21 (single isomer, unassigned; (+)) | 7% | 3% | 28% | -19% | inactive | – | – | – | – | –
CCCN1CCCC2CC3=C(CCCC3=O)CC21 (single isomer, unassigned; (-)) [listing 1 of 2 here] | – | – | – | – | – | 20% | 20% | 20% | 45% | 60%
CCCN1CCCC2CC3=C(CCCC3=O)CC21 (single isomer, unassigned; (-)) [listing 2 of 2 here] | -1% | 15% | 23% | -4% | – | – | – | – | – | –
